According to ChEMBL document CHEMBL1125185, “Nonpeptide angiotensin II receptor antagonists: the discovery of a series of N-(biphenylylmethyl)imidazoles as potent, orally active antihypertensives” (J Med Chem, 1991):
Activity calls are given as the source filed them. The rule behind the calls is not given here.

Key:
[1] = Ionization constant for the compound; type: physicochemical, Rattus norvegicus
Rattus norvegicus [2] = assay: Blood pressure lowering activity in renal hypertensive rats after intravenous administration; no drop in blood pressure or a statistically insignificant drop in blood pressure was observed (in vivo); type: functional
In short: (§1)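 Male Sprague-Dawley CD rats had the left renal artery ligated under hexobarbital (100 mg/kg ip). Six days later the jugular vein and carotid artery were cannulated under hexobarbital (90 mg/kg ip). Compound was given intravenously to the conscious hypertensive rats while mean arterial pressure was recorded.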

Rattus norvegicus [3] = assay: These values indicate drop in blood pressure activity in renal hypertensive rats after peroral administration; NA=not active indicates fail to cause drop in blood pressure even at 30 mg/Kg (in vivo); type: functional, organism-based
Angiotensin II receptor = molecular target: T1, Angiotensin II receptor (Rattus norvegicus, UniProt P29089+P25095+P35351); assay: Inhibition of radioligand [3H]angiotensin II binding to angiotensin II receptor of rat adrenal cortical membrane
T1 sequence (P29089 whole entry): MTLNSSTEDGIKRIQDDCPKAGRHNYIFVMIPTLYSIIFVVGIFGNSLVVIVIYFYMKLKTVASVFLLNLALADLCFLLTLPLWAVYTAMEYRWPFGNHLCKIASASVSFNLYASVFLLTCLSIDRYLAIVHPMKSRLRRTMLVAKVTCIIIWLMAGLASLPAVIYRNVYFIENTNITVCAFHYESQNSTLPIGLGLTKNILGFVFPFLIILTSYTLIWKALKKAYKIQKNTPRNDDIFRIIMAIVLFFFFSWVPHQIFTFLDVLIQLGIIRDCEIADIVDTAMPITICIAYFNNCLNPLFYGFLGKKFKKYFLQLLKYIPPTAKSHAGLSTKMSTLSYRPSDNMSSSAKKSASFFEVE
T1 sequence (P25095 whole entry): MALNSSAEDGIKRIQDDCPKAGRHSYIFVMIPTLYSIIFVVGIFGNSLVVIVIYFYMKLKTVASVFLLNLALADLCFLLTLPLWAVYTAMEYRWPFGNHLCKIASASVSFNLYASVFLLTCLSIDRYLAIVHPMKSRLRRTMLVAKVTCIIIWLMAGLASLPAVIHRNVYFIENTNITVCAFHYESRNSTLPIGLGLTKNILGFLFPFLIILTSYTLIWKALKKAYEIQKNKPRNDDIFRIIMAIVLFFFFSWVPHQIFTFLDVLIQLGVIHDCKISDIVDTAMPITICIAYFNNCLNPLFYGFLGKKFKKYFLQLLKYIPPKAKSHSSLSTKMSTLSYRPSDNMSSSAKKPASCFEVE
T1 sequence (P35351 whole entry): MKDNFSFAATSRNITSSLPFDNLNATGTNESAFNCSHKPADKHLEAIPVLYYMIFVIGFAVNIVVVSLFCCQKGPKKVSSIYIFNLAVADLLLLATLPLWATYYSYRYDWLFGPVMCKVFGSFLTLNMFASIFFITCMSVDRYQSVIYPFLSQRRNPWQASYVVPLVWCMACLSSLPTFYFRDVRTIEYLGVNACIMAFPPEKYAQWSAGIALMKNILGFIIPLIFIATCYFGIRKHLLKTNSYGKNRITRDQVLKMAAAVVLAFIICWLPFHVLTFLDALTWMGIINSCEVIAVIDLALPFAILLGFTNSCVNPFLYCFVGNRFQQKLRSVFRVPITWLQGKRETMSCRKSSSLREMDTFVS
In short: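 Rat adrenal cortical microsomes came from male Sprague-Dawley CD rats (300-400 g) and were prepared at 4 °C in sucrose/EDTA/Tris pH 7.4. Samples were filtered and counted, in duplicate. Specific binding was defined with 1 µM unlabeled AII. IC50 was taken from the linear portion of the displacement curve.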

Rattus norvegicus [4] = assay: Blood pressure lowering activity in renal hypertensive rats after peroral administration; Inactive indicates fail to cause significant drop in blood pressure even at 100 mg/kg (in vivo); type: functional, organism-based; set-up: dose 100 mg/kg
In short: (§2)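 Conscious male Sprague-Dawley CD rats, six days after left renal artery ligation and with jugular and carotid cannulae, were dosed by oral gavage at 1-100 mg/kg (4-6 rats/dose). Mean arterial pressure was monitored for 3 h.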

Rattus norvegicus [5] = assay: Blood pressure lowering activity in renal hypertensive rats after intravenous administration; type: functional; in short: as §1
Rattus norvegicus [6] = assay: Effective dose that lowers the blood pressure 30 mmHg after intravenous administration; type: functional
In short: (§3)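 Renal artery-ligated conscious rats (4-6 per dose) received compound iv or po. ED30 is the dose lowering blood pressure by 30 mmHg. It was calculated by linear regression of mean maximal decreases, using at least three doses from the linear part of the dose-response curve.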

Rattus norvegicus [7] = assay: Effective dose that lowers the blood pressure 30 mmHg after peroral administration; type: functional; details: po; in short: as §3
Rattus norvegicus [8] = assay: Blood pressure lowering activity in renal hypertensive rats after peroral administration; type: functional; in short: as §2
Rattus norvegicus [9] = assay: Blood pressure lowering activity in renal hypertensive rats after peroral administration; NA=not active indicates fail to cause drop in blood pressure even at 100 mg/Kg (in vivo); type: functional, organism-based; in short: as §2
Rattus norvegicus [10] = assay: Blood pressure lowering activity in renal hypertensive rats after intravenous administration; NA=not active indicates fail to cause drop in blood pressure even at 100 mg/Kg (in vivo); type: functional, organism-based; in short: as §1
Rattus norvegicus [11] = assay: Blood pressure lowering activity in renal hypertensive rats after peroral administration; Inactive indicates fail to cause significant drop in blood pressure even at 100 mg/kg; type: functional, organism-based; set-up: dose 100 mg/kg; in short: as §2
Rattus norvegicus [12] = assay: Blood pressure lowering activity in renal hypertensive rats after peroral administration; no drop in blood pressure or a statistically insignificant drop in blood pressure was observed (in vivo); type: functional; in short: as §2

Structure (SMILES)	pKa [1]	IC50 (Angiotensin II receptor) [nM]	ED30 (Rattus norvegicus [6]) [mg/kg]	Activity (Rattus norvegicus [8]) [mg/kg]	further results
CCCCc1nc(Cl)c(CO)n1Cc1ccc(-c2ccccc2C(=O)NS(=O)(=O)c2ccccc2)cc1	8.44	–	–	–	Activity (Rattus norvegicus [2]): >3 mg/kg; Activity (Rattus norvegicus [3]): inactive
CCCCc1nc(Cl)c(CO)n1Cc1ccc(-c2ccccc2C(=O)NOCc2ccccc2)cc1	10.8	4900	–	–	Activity (Rattus norvegicus [4]): inactive; Activity (Rattus norvegicus [5]): 10 mg/kg
CCCCc1nc(Cl)c(CO)n1Cc1ccc(-c2ccccc2-c2nnn[nH]2)cc1 [LOSARTAN]	6	–	0.8	–	ED30 (Rattus norvegicus [7]): 0.59 mg/kg
CCCCc1nc(Cl)c(CO)n1Cc1ccc(-c2ccc(OC)cc2-c2nn[nH]n2)cc1	–	580	1.75	>10	–
CCCc1nc(C)c(CO)n1Cc1ccc(-c2ccccc2C(=O)O)cc1	–	1800	1.3	>30	–
CCCCc1ncc(CO)n1Cc1ccc(-c2ccccc2-c2nn[nH]n2)cc1	–	–	–	–	Activity (Rattus norvegicus [9]): inactive; Activity (Rattus norvegicus [10]): inactive
CCCCc1nc(Cl)c(CO)n1Cc1ccc(-c2ccccc2C(=O)NO)cc1	10.5	4100	–	>30	Activity (Rattus norvegicus [2]): >3 mg/kg
CC/C=C/c1nc(Cl)c(CO)n1Cc1ccc(-c2ccccc2C(=O)O)cc1	–	–	1	–	ED30 (Rattus norvegicus [7]): 3.6 mg/kg
CCCCc1nc(Cl)c(COC)n1Cc1ccc(-c2ccccc2C(=O)NNS(=O)(=O)C(F)(F)F)cc1	–	200	–	>30	Activity (Rattus norvegicus [2]): >3 mg/kg
CCCCc1nc(Cl)c(CO)n1Cc1ccc(-c2cc(OC)ccc2-c2nn[nH]n2)cc1	–	–	6.03	>10	–
CCCCc1nc(Cl)c(CO)n1Cc1ccc(-c2cc(C#N)ccc2-c2nn[nH]n2)cc1	–	510	–	>30	Activity (Rattus norvegicus [2]): >3 mg/kg
CCCCc1nc(Cl)c(C=O)n1Cc1ccc(-c2ccc(-c3nn[nH]n3)cc2)cc1	–	> 10000	–	>30	Activity (Rattus norvegicus [2]): >3 mg/kg
CCCCc1nc(Cl)c(C=O)n1Cc1ccc(-c2ccccc2C(=O)O)cc1	–	–	–	–	Activity (Rattus norvegicus [5]): 10 mg/kg; ED30 (Rattus norvegicus [7]): 1.7 mg/kg
CCCCc1nc(Cl)c(CO)n1Cc1ccc(-c2ccccc2C(=O)O)cc1	5	–	–	–	Activity (Rattus norvegicus [5]): 3 mg/kg; ED30 (Rattus norvegicus [7]): 11 mg/kg
CCCCc1nc(Cl)c(CO)n1Cc1ccc(-c2ccccc2C(=O)NOC)cc1	10.9	–	–	–	Activity (Rattus norvegicus [5]): 10 mg/kg; Activity (Rattus norvegicus [11]): inactive
CCCCc1nc(C(F)(F)F)c(CO)n1Cc1ccc(-c2ccccc2-c2nn[nH]n2)cc1	–	–	0.53	–	Activity (Rattus norvegicus [12]): >3 mg/kg
CCCCc1nc(Cl)c(C(=O)O)n1Cc1ccc(-c2ccccc2C(=O)O)cc1	–	92	0.47	>10	–
CCCCc1nc(Cl)c(CNC(=O)c2cc3c(OCC(O)CNC(C)C)cccc3[nH]2)n1Cc1ccc(-c2ccccc2C(=O)O)cc1 (stereo not given)	–	380	1	–	–
